Assay [1] concerns Streptococcus sp. 'group B'. Description: Antimicrobial activity against Group B Streptococcus serotype Ia N1 harboring E63K mutation in PBP 2A and L41S mutation in PBP 1B by broth microdilution method. The format is functional. Put shortly:
(§1)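 Broth microdilution MICs following CLSI guidelines, using a commercial panel system; GBS clinical isolates and reference strains grown in Todd-Hewitt broth at 37°C. Each strain tested five times to confirm reproducibility, with S. pneumoniae ATCC 49619 as quality-control strain. No β-lactamase activity by acidimetric method in any strain.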
(In general: In broth dilution the organism is exposed to a series of concentrations in liquid medium.)

Assay [2] has as its system Streptococcus sp. 'group B'. The assay is described as follows: Antimicrobial activity against Group B streptococcus serotype V C1 harboring E63K mutation in PBP 2A and L41S mutation in PBP 1B by broth microdilution method. The format is functional. Put shortly:
as §1

Assay [3] deals with Streptococcus sp. 'group B'. The assay is described as follows: Antimicrobial activity against Group B streptococcus serotype III N3 by broth microdilution method. In kind it is functional. Put shortly:
(§2)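 Broth microdilution MICs read on a commercial dried panel system (type 3J), following CLSI guidelines. Isolates were grown in Todd-Hewitt broth at 37°C. Each strain was tested five times for reproducibility, with S. pneumoniae ATCC 49619 as the quality-control strain. β-lactamase activity was checked by the acidimetric method.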

Assay [4] concerns Streptococcus sp. 'group B'. Description: Antimicrobial activity against Group B streptococcus serotype VI R1 harboring F395L, V405A, R433H, H438Y, and G648A mutations in PBP 2X and T567I mutation in PBP 2B by broth microdilution method. The format is functional. Put shortly:
as §1

The subject of assay [5] is Streptococcus sp. 'group B'. Description: Antimicrobial activity against Group B streptococcus serotype VI R6 harboring F395L, V405A, R433H, H438Y, A374V and G648A mutations in PBP 2X and T567I mutation in PBP 2B by broth microdilution method. The format is functional. Put shortly:
as §1

Assay [6] deals with Streptococcus sp. 'group B'. The assay is described as follows: Antimicrobial activity against Group B streptococcus serotype VI R4 harboring Q557E mutation in PBP 2X and T567I, Y262N mutations in PBP 2B by broth microdilution method. The format is functional. Put shortly: as §1
Assay [7] deals with Streptococcus sp. 'group B'. The assay is described as follows: Antimicrobial activity against Group B streptococcus serotype Ib N2 harboring E63K mutation in PBP 2A and L41S mutation in PBP 1B by broth microdilution method. In kind it is functional. In short, it runs like this:
as §1

Assay [8] concerns Streptococcus sp. 'group B'. Description: Antimicrobial activity against Group B streptococcus serotype VI N4 harboring E63K mutation in PBP 2A and L41S mutation in PBP 1B by broth microdilution method. In kind it is functional. In short, it runs like this:
as §1

Assay [9] relates to Streptococcus sp. 'group B'. The assay is described as follows: Antimicrobial activity against Group B streptococcus serotype VI R5 harboring F395L, V405A, R433H, H438Y, and G648A mutations in PBP 2X and T567I mutation in PBP 2B by broth microdilution method. The format is functional. In short, it runs like this:
as §1

In assay [10] the test system is Streptococcus sp. 'group B'. The assay is described as follows: Antimicrobial activity against Group B Streptococcus serotype V harboring E63K mutation in PBP 2A and L41S mutation in PBP 1B by broth microdilution method.
The subject of assay [11] is Streptococcus sp. 'group B'. Description: Antimicrobial activity against Group B streptococcus serotype Ib C2 harboring E63K mutation in PBP 2A and L41S mutation in PBP 1B by broth microdilution method. In kind it is functional. Put shortly:
as §1

For assay [12], the system named is Streptococcus sp. 'group B'. The assay is described as follows: Antimicrobial activity against Group B streptococcus serotype Ib R3 harboring Q557E, A400V mutations in PBP 2X and T567I, G539E mutations in PBP 2B by broth microdilution method. The format is functional. Put shortly: as §1
Assay [13] deals with Streptococcus sp. 'group B'. Description: Antimicrobial activity against Group B streptococcus R8 harboring T77I, S353F and A514V in PBP 2X; V80A and G613R in PBP 2B; and L45P, N163K, N723S and G527V in PBP 1A by broth microdilution method. In kind it is functional. Put shortly: as §1
Assay [14] deals with Streptococcus sp. 'group B'. Description: Antimicrobial activity against Group B streptococcus serotype Ia R7 harboring T77I, F395V and S353F in PBP 2X; V80A and G613R in PBP 2B; and L45P, N163K, N723S and Y470F in PBP 1A by broth microdilution method. In kind it is functional. Put shortly: as §1
The subject of assay [15] is Streptococcus sp. 'group B'. Description: Antimicrobial activity against Group B streptococcus serotype VI R2 harboring F395L, V405A, R433H, H438Y, and G648A mutations in PBP 2X and T567I mutation in PBP 2B by broth microdilution method. The format is functional. Put shortly: as §1
Assay [16] relates to Streptococcus sp. 'group B'. Description: Antimicrobial activity against Group B Streptococcus serotype III NEM 316 by broth microdilution method. In kind it is functional. In short, it runs like this:
as §2

Converted amounts (≈) assume the structure as drawn.

Usually MIC stands for the smallest concentration in the dilution series that meets the test's criterion for growth inhibition. Higher therefore signals a need for much substance. Take `C[C@H]1COc2c(N3CCN(C)CC3)c(F)cc3c(=O)c(C(=O)O)cn1c23.C[C@H]1COc2c(N3CCN(C)CC3)c(F)cc3c(=O)c(C(=O)O)cn1c23.O` [LEVOFLOXACIN]: the MIC came to 1 µg/mL in assay [1]; 0.5 µg/mL in [2]; 0.5 µg/mL in [3]; 8 µg/mL in assay [4]; 4 µg/mL in assay [5]; 2 µg/mL in [6]. Moreover, the MIC is 0.5 µg/mL in assay [7]; 0.5 µg/mL in assay [8]; 4 µg/mL in assay [9]; 0.5 µg/mL in assay [10]; > 8 µg/mL in [11]; > 8 µg/mL in [12]. Besides, the MIC in assay [13] is > 8 µg/mL; in assay [14] it was > 8 µg/mL; in assay [15], 8 µg/mL; in assay [16], 0.5 µg/mL.
With `C[C@@H](O)[C@H]1C(=O)N2C(C(=O)O)=C(S[C@@H]3CN[C@H](C(=O)N(C)C)C3)[C@H](C)[C@H]12` [MEROPENEM], the MIC in assay [1] was ≤ 0.12 µg/mL; in assay [2] it was ≤ 0.12 µg/mL; in assay [3], ≤ 0.12 µg/mL; in assay [4] it was 0.25 µg/mL (≈ 0.652 µM); in assay [5], 0.5 µg/mL (≈ 1.3 µM); in assay [6], 0.25 µg/mL (≈ 0.652 µM). The MIC in assay [7] was ≤ 0.12 µg/mL; in [8], ≤ 0.12 µg/mL; in assay [9] it was 0.25 µg/mL (≈ 0.652 µM); in assay [10], ≤ 0.12 µg/mL; in [11], ≤ 0.12 µg/mL; in assay [12], 0.25 µg/mL (≈ 0.652 µM). For the same molecule, the MIC in assay [13] was 0.25 µg/mL (≈ 0.652 µM); in assay [14] it was 0.25 µg/mL (≈ 0.652 µM); in assay [15] it was 0.5 µg/mL (≈ 1.3 µM); in assay [16] it was ≤ 0.12 µg/mL.
Turning to `CC1(C)S[C@@H]2[C@H](NC(=O)Cc3ccccc3)C(=O)N2[C@H]1C(=O)O` [PENICILLIN G], the MIC was found to be 0.06 µg/mL (≈ 0.179 µM) in [1]; 0.06 µg/mL (≈ 0.179 µM) in [2]; 0.06 µg/mL (≈ 0.179 µM) in assay [3]; 0.5 µg/mL (≈ 1.5 µM) in assay [4]; 0.5 µg/mL (≈ 1.5 µM) in assay [5]; 0.5 µg/mL (≈ 1.5 µM) in assay [6]. Besides, the MIC in assay [7] turned out to be 0.06 µg/mL (≈ 0.179 µM); in assay [8], 0.06 µg/mL (≈ 0.179 µM); in assay [9], 0.25 µg/mL (≈ 0.748 µM); in [10], 0.06 µg/mL (≈ 0.179 µM); in assay [11], 0.06 µg/mL (≈ 0.179 µM); in [12], 0.5 µg/mL (≈ 1.5 µM). Moreover, the MIC is 1 µg/mL (≈ 2.99 µM) in [13], 1 µg/mL (≈ 2.99 µM) in assay [14], 0.5 µg/mL (≈ 1.5 µM) in [15] and 0.06 µg/mL (≈ 0.179 µM) in assay [16].
On to `CN(C)[C@@H]1C(O)=C(C(N)=O)C(=O)[C@@]2(O)C(O)=C3C(=O)c4c(O)cccc4[C@@](C)(O)[C@H]3C[C@@H]12` [TETRACYCLINE], for which the MIC in [1], in [2], in assay [3], in assay [4], in [5] and in [6] was > 4 µg/mL in each case. For the same molecule, the MIC in [7] is ≤ 0.5 µg/mL; in assay [8] it was > 4 µg/mL; in [9], > 4 µg/mL; in [10] it was > 4 µg/mL; in assay [11], ≤ 0.5 µg/mL; in assay [12] it was ≤ 0.5 µg/mL. Besides, the minimum inhibitory concentration (MIC) in [13] is > 4 µg/mL; in assay [14], > 4 µg/mL; in assay [15] it was > 4 µg/mL; in assay [16], ≤ 0.5 µg/mL.
